Assays:
Assay type in all cases: functional, cell-based
SMMC-7721 = experiment: Cytotoxicity against human SMMC7721 cells after 48 hrs by MTT assay; details: SMMC-7721, 48 h
Outline: (§1)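 Cells kept in RPMI-1640 or DMEM with 10% FBS, 37 °C, 5% CO2; adherent cells allowed to attach 12 h in 96-well plates. Exposed in triplicate to 0.0625, 0.32, 1.6, 8 and 40 μM for 48 h, cisplatin and paclitaxel as positive controls. MTT (100 μg/well) added for 4 h at 37 °C, lysis in 20% SDS/50% DMF, OD at 595 nm; IC50 by Reed–Muench method.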

SW480 = experiment: Cytotoxicity against human SW480 cells after 48 hrs by MTT assay; details: SW480, 48 h; outline: as §1
A549 = experiment: Cytotoxicity against human A549 cells after 48 hrs by MTT assay; details: A549, 48 h; outline: as §1
MCF7 = experiment: Cytotoxicity against human MCF7 cells after 48 hrs by MTT assay; details: MCF7, 48 h; outline: as §1
HL-60 = experiment: Cytotoxicity against human HL60 cells after 48 hrs by MTT assay; details: HL-60, 48 h; outline: as §1

CC[C@]12C=CCN3Cc4c(n(c5ccccc5c4=O)[C@@H](c4cc5c(cc4OC)NC4=C(C(=O)OC)C[C@]6(CC)C=CCN7CC[C@@]45[C@@H]76)C1)[C@@H]32
IC50 (SMMC-7721): 10.6 µM | IC50 (SW480): 2.71 µM | IC50 (A549): 7.23 µM | IC50 (MCF7): 3.61 µM | IC50 (HL-60): 3.03 µM

CC[C@]12C=CCN3Cc4c(n(c5ccccc5c4=O)[C@@H](c4cc5c(cc4OC)NC4=C(C(=O)OC)C[C@]6([C@@H](C)O)C=CCN7CC[C@@]45[C@@H]76)C1)[C@@H]32
IC50 (SMMC-7721): 15.3 µM | IC50 (SW480): 13.9 µM | IC50 (A549): 16.2 µM | IC50 (MCF7): 12.1 µM | IC50 (HL-60): 9.6 µM

CC(=O)O[C@H]1C(=O)[C@@]2(C)[C@H]([C@H](OC(=O)c3ccccc3)[C@]3(O)C[C@H](OC(=O)[C@H](O)[C@@H](NC(=O)c4ccccc4)c4ccccc4)C(C)=C1C3(C)C)[C@]1(OC(C)=O)CO[C@@H]1C[C@@H]2O [PACLITAXEL]
IC50 (SMMC-7721): < 0.008 µM | IC50 (SW480): < 0.008 µM | IC50 (A549): < 0.008 µM | IC50 (MCF7): < 0.008 µM | IC50 (HL-60): < 0.008 µM
